Test results published in ChEMBL document CHEMBL4014350, “Alkoxyurea-Based Histone Deacetylase Inhibitors Increase Cisplatin Potency in Chemoresistant Cancer Cell Lines” (J Med Chem, 2017).
Blank lines part the entries; values can stand above or below the compound they belong to.

What was measured:
Histone deacetylase 4 = Histone deacetylase 4 (Homo sapiens, UniProt P56524); test: Inhibition of recombinant human N-terminal GST-tagged/C-terminal His-tagged HDAC4 expressed in insect cells using Boc-K(Ac)-AMC as substrate by fluorescence assay
Sequence of Histone deacetylase 4 (P56524 whole entry): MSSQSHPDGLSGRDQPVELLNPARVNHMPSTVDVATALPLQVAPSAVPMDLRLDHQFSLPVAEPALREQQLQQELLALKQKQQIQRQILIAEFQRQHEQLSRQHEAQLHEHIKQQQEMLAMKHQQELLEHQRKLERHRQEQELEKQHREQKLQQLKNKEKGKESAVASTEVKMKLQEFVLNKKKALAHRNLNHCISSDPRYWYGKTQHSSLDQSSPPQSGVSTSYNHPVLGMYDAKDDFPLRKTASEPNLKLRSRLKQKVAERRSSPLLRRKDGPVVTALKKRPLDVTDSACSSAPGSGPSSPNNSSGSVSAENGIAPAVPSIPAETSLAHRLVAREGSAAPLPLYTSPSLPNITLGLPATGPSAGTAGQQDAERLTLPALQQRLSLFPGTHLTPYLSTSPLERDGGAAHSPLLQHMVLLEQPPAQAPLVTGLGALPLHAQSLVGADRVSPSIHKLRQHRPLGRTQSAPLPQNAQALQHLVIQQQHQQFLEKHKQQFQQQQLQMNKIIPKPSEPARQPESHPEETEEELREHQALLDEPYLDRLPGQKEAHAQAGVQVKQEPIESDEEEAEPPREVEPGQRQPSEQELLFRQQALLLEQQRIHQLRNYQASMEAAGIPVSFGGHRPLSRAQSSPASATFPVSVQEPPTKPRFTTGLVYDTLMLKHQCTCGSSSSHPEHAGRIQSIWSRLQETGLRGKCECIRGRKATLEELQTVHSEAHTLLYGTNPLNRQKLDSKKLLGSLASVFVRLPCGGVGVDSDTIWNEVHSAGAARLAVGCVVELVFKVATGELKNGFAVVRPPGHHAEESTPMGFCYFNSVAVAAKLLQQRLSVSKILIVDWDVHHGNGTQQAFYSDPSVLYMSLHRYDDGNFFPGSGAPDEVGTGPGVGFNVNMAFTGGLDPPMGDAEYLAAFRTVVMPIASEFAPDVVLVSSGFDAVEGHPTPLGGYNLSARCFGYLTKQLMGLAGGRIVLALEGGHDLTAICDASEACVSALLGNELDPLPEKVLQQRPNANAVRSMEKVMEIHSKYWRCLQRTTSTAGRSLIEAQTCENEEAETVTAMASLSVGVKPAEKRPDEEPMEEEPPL

[1] = target: T1, Histone deacetylase 1/6 (Homo sapiens) (UniProt Q13547+Q9UBN7); test: Inhibition of HDAC1/HDAC6 in human Cal27CisR cells assessed as potentiation of 20 uM cisplatin-induced cytotoxicity by measuring combination index at 500 nM preincubated for 48 hrs followed by cisplatin treatment measured after 72 hrs by MTT assay
T1 sequence (Q13547 whole entry, looked up): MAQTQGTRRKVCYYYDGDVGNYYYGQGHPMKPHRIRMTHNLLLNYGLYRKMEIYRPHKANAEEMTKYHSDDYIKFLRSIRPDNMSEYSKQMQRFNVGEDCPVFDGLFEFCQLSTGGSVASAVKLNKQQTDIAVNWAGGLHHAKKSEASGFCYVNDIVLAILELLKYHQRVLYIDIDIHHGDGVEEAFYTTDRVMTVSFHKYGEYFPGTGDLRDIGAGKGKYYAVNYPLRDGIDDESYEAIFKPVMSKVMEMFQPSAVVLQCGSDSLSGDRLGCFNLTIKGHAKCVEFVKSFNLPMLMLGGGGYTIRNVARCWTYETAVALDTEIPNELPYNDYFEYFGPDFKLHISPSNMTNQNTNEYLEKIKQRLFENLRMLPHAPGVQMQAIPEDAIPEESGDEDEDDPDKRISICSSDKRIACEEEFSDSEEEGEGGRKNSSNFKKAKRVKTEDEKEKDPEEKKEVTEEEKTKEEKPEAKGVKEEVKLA
T1 sequence (Q9UBN7 whole entry, looked up): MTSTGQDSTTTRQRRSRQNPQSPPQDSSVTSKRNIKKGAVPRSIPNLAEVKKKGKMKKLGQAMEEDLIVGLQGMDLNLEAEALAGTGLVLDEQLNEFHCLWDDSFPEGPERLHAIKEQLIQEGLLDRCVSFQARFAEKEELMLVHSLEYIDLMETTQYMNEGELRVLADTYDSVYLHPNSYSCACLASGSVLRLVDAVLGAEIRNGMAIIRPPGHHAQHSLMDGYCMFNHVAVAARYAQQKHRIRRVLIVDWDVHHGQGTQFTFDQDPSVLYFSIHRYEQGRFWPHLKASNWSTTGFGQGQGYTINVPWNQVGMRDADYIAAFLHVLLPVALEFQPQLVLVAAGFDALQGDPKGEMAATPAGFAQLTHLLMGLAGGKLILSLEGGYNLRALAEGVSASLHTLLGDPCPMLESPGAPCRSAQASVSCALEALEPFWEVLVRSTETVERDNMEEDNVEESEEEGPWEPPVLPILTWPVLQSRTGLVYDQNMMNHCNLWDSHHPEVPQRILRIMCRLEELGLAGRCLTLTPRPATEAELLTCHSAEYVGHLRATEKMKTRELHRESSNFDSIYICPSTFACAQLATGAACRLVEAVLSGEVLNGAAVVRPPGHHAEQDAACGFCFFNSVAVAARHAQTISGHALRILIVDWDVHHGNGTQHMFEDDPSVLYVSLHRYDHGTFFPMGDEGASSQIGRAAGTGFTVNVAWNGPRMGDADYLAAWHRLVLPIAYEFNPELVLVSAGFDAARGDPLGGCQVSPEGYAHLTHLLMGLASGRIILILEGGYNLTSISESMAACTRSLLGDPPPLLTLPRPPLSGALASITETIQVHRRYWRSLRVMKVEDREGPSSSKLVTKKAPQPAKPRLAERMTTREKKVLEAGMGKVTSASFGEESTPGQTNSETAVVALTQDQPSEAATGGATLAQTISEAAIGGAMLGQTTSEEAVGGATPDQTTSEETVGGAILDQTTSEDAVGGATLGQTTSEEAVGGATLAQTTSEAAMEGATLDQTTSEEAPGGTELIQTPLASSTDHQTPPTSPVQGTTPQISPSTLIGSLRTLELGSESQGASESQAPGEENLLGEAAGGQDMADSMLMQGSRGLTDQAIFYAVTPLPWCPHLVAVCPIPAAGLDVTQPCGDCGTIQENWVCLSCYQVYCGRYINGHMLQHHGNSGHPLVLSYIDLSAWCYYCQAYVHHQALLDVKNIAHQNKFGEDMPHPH

[2] = target: T1, Histone deacetylase 1/6 (Homo sapiens); test: Inhibition of HDAC1/HDAC6 in human Cal27CisR cells assessed as potentiation of 10 uM cisplatin-induced cytotoxicity by measuring combination index at 500 nM preincubated for 48 hrs followed by cisplatin treatment measured after 72 hrs by MTT assay
CAL-27 [3] = test: Potentiation of 2 uM cisplatin-induced cytotoxicity against human CAL27 cells assessed as decrease in cell viability by measuring combination index at 600 uM preincubated for 48 hrs followed by cisplatin treatment measured after 72 hrs by MTT assay; assay type: functional; settings: in the assay text read “at 600 nM” for “at 600 uM”
How it was run: (§1)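 HDAC inhibitor was added 48 h before cisplatin, then cells were exposed to cisplatin for 72 h and viability was read by MTT assay. Combination index was computed by the Chou–Talalay method: CI > 1 is antagonism, CI = 1 additive, CI < 0.9 synergism. Points with fraction affected below 0.20 were flagged.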

[4] = target: T1, Histone deacetylase 1/6 (Homo sapiens); test: Inhibition of HDAC1/HDAC6 in human Cal27CisR cells assessed as potentiation of 1 uM cisplatin-induced cytotoxicity by measuring combination index at 600 uM preincubated for 48 hrs followed by cisplatin treatment measured after 72 hrs by MTT assay; assay type: cell-based
How it was run: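 Cal27CisR cells preincubated 48 h with the HDAC inhibitor, then exposed to cisplatin for 72 h. Viability read by MTT. Combination index calculated by the Chou–Talalay method: CI > 1 antagonism, CI = 1 additive, CI < 0.9 synergism. Points with fraction affected below 0.20 are flagged. Values are the mean of three experiments.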

CAL-27 [5] = test: Potentiation of 2 uM cisplatin-induced cytotoxicity against human CAL27 cells assessed as decrease in cell viability by measuring combination index at 500 uM preincubated for 48 hrs followed by cisplatin treatment measured after 72 hrs by MTT assay; assay type: functional; settings: in the assay text read “at 500 nM” for “at 500 uM”; how it was run: as §1
CAL-27 [6] = test: Potentiation of 0.5 uM cisplatin-induced cytotoxicity against human CAL27 cells assessed as decrease in cell viability measuring combination index at 600 uM preincubated for 48 hrs followed by cisplatin treatment measured after 72 hrs by MTT assay; assay type: functional; settings: in the assay text read “at 600 nM” for “at 600 uM”
How it was run: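 Cal27 and cisplatin-resistant Cal27CisR cells were preincubated with the HDAC inhibitor for 48 h, then given cisplatin in combination. Viability was read by MTT after 72 h. The combination index was computed by the Chou–Talalay method: CI > 1 is antagonism, CI = 1 is additive, and CI < 0.9 is synergism. Points with fraction affected below 0.20 were flagged.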

[7] = target: T1, Histone deacetylase 1/6 (Homo sapiens); test: Inhibition of HDAC1/HDAC6 in human Cal27CisR cells assessed as potentiation of 3.16 uM cisplatin-induced cytotoxicity by measuring combination index at 600 nM preincubated for 48 hrs followed by cisplatin treatment measured after 72 hrs by MTT assay
CAL-27 [8] = test: Potentiation of 1 uM cisplatin-induced cytotoxicity against human CAL27 cells assessed as decrease in cell viability by measuring combination index at 500 uM preincubated for 48 hrs followed by cisplatin treatment measured after 72 hrs by MTT assay; assay type: functional; how it was run: as §1
[9] = Antiproliferative activity against human Med8A cells after 72 hrs by Celltiter-Glo assay; assay type: functional, cell-based
CAL-27 [10] = test: Potentiation of 1 uM cisplatin-induced cytotoxicity against human CAL27 cells assessed as decrease in cell viability by measuring combination index at 600 uM preincubated for 48 hrs followed by cisplatin treatment measured after 72 hrs by MTT assay; assay type: functional; how it was run: as §1
[11] = target: T1, Histone deacetylase 1/6 (Homo sapiens); test: Inhibition of HDAC1/HDAC6 in human Cal27CisR cells assessed as potentiation of 10 uM cisplatin-induced cytotoxicity by measuring combination index at 600 nM preincubated for 48 hrs followed by cisplatin treatment measured after 72 hrs by MTT assay
[12] = target: T1, Histone deacetylase 1/6 (Homo sapiens); test: Inhibition of HDAC1/HDAC6 in human Cal27CisR cells assessed as potentiation of 20 uM cisplatin-induced cytotoxicity by measuring combination index at 800 nM preincubated for 48 hrs followed by cisplatin treatment measured after 72 hrs by MTT assay
[13] = target: T1, Histone deacetylase 1/6 (Homo sapiens); test: Inhibition of HDAC1/HDAC6 in human Cal27CisR cells assessed as potentiation of 20 uM cisplatin-induced cytotoxicity by measuring combination index at 600 nM preincubated for 48 hrs followed by cisplatin treatment measured after 72 hrs by MTT assay
[14] = target: T1, Histone deacetylase 1/6 (Homo sapiens); test: Inhibition of HDAC1/HDAC6 in human Cal27CisR cells assessed as potentiation of 3.16 uM cisplatin-induced cytotoxicity by measuring combination index at 800 nM preincubated for 48 hrs followed by cisplatin treatment measured after 72 hrs by MTT assay
[15] = target: T1, Histone deacetylase 1/6 (Homo sapiens); test: Inhibition of HDAC1/HDAC6 in human Cal27CisR cells assessed as potentiation of 10 uM cisplatin-induced cytotoxicity by measuring combination index at 700 nM preincubated for 48 hrs followed by cisplatin treatment measured after 72 hrs by MTT assay
[16] = Antiproliferative activity against human Cal27CisR cells measured after 72 hrs by MTT assay; assay type: functional, cell-based
Homo sapiens = species: Homo sapiens; test: Selectivity ratio of IC50 for recombinant human N-terminal GST-tagged/C-terminal His-tagged HDAC4 to IC50 for full length human recombinant N-terminal GST-tagged HDAC6 expressed in baculovirus infected sf9 cells
How it was run: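 Ratio of isolated-enzyme IC50 values. The HDAC4 IC50 was determined in duplicate by an external contract service. The HDAC6 IC50 was the mean ± SD of three independent experiments.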

CAL-27 [17] = test: Antiproliferative activity against human CAL27 cells measured after 72 hrs by MTT assay; assay type: functional, cell-based; settings: CAL-27, 72 h

IC50 (Histone deacetylase 4): > 10 µM
SMILES: COc1cc(NC(=O)NOCCCCCC(=O)NO)c2ncccc2c1
CI [1]: 0.35
CI [2]: 0.36
CI (CAL-27 [3]): 0.37
CI [4]: < 0.2
CI (CAL-27 [5]): 0.49
CI (CAL-27 [6]): 0.77
CI [7]: < 0.2
CI (CAL-27 [8]): 0.67
IC50 [9]: 1210 nM
CI (CAL-27 [10]): 0.57
CI [11]: 0.36
CI [12]: 0.37
CI [13]: 0.37
CI [14]: 0.51
CI [15]: 0.33
IC50 [16]: 1300 nM
Ratio IC50 (Homo sapiens): > 3500
IC50 (CAL-27 [17]): 900 nM

IC50 (Histone deacetylase 4): > 10 µM
SMILES: COc1cc(NC(=O)NOCCCCCC(=O)NO)c2nccc(C)c2c1
CI [1]: 0.26
CI [2]: 0.25
CI (CAL-27 [3]): 0.26
CI [4]: < 0.2
CI (CAL-27 [5]): 0.27
CI (CAL-27 [6]): 0.58
CI [7]: 0.51
CI (CAL-27 [8]): 0.37
IC50 [9]: 600 nM
CI (CAL-27 [10]): 0.37
CI [11]: 0.2
CI [12]: 0.28
CI [13]: 0.21
CI [14]: 0.26
CI [15]: 0.21
IC50 [16]: 1300 nM
Ratio IC50 (Homo sapiens): > 3500
IC50 (CAL-27 [17]): 600 nM

IC50 (Histone deacetylase 4): > 10 µM
SMILES: COc1cc(NC(=O)NOCCCCCC(=O)NO)c2nc(OC)cc(C)c2c1
CI [1]: 0.2
CI [2]: 0.16
CI (CAL-27 [3]): 0.49
CI [4]: 0.56
CI (CAL-27 [5]): 0.42
CI (CAL-27 [6]): 0.66
CI [7]: 0.24
CI (CAL-27 [8]): 0.5
IC50 [9]: 590 nM
CI (CAL-27 [10]): 0.53
CI [11]: 0.17
CI [12]: 0.21
CI [13]: 0.19
CI [14]: 0.29
CI [15]: 0.2
IC50 [16]: 1300 nM
Ratio IC50 (Homo sapiens): > 3500
IC50 (CAL-27 [17]): 1000 nM
